Data taken from ChEMBL document CHEMBL1148385, “Synthesis and opioid activity of side-chain-to-side-chain cyclic dynorphin A-(1-11) amide analogues cyclized between positions 2 and 5. 1. Substitutions in position 3” (J Med Chem, 2004).
Where a SMILES comes first, the peptide text is derived from it.

Assays:
[1] = target: Delta-type opioid receptor (Mus musculus, UniProt P32300); experiment: Binding affinity towards opioid receptor delta 1 expressed in CHO cells was determined by using [3H]DPDPE as radioligand; assay type: cell-based
Chain of Delta-type opioid receptor (P32300 whole entry): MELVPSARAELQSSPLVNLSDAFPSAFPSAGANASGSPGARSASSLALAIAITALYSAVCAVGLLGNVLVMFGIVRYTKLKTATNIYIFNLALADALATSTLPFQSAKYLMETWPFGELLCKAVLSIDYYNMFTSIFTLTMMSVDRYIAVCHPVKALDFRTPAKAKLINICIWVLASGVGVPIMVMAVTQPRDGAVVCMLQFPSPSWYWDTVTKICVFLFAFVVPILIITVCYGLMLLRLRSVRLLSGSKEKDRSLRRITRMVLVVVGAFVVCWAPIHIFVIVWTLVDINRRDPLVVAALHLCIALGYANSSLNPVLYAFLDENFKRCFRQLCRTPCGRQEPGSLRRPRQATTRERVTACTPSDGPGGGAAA

[2] = target: T1, Kappa-type opioid receptor (Rattus norvegicus, UniProt P34975); experiment: Binding affinity towards Opioid receptor kappa 1 expressed in CHO cells was determined by using [3H]diprenorphine as radioligand; assay type: cell-based
T1 sequence (P34975 whole entry): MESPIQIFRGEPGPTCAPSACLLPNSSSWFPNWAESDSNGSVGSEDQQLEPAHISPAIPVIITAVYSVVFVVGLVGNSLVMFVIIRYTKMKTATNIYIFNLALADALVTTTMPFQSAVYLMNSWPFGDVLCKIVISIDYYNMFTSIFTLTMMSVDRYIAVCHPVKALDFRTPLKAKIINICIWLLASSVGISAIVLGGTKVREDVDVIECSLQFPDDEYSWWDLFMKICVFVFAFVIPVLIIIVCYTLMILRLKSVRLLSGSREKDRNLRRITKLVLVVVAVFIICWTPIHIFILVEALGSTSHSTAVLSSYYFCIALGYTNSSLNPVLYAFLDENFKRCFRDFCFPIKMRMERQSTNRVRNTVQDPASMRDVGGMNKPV
Procedure, shortened: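 Competition binding at room temperature on CHO cells stably expressing cloned rat κ (radioligand [³H]diprenorphine, KD 0.45 nM), rat μ ([³H]DAMGO, KD 0.49 nM) or mouse δ ([³H]DPDPE, KD 1.76 nM) receptors. Peptidase inhibitors (10 μM bestatin, 30 μM captopril, 50 μM L-leucyl-L-leucine) and 3 mM Mg²⁺ present. Nonspecific binding defined with 10 μM Dyn A-(1–13)NH₂, DAMGO or DPDPE respectively. Logistic fit for IC50; Ki via Cheng–Prusoff; mean ± SEM, ≥3 assays.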

Mu-type opioid receptor = Mu-type opioid receptor (Rattus norvegicus, UniProt P33535); experiment: Binding affinity towards Opioid receptor mu 1 expressed in CHO cells was determined by using[3H]DAMGO as radioligand; assay type: cell-based
Chain of Mu-type opioid receptor (P33535 whole entry): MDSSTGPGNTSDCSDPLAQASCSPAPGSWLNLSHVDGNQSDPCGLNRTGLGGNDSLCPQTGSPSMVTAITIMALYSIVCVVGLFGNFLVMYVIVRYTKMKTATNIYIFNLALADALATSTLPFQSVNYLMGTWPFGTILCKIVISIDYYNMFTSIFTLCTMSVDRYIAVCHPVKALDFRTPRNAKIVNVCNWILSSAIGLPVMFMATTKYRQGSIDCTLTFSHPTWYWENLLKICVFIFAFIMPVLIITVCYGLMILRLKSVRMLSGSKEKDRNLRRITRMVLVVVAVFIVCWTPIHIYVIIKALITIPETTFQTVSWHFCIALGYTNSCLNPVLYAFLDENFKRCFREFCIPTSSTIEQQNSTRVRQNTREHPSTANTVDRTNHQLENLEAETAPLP

[3] = target: T1, Kappa-type opioid receptor; experiment: Inhibition of forskolin-stimulated adenylyl cyclase activity by compound in CHO cells expressing Opioid receptor kappa 1; assay type: functional, cell-based
Procedure, shortened: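 CHO cells stably expressing cloned rat κ receptor were incubated 40 min at 37 °C with 50 μM forskolin and various peptide concentrations. RO20-1724 (50 μM) and peptidase inhibitors (bestatin, captopril, L-leucyl-L-leucine) were present. [³H]cAMP was counted, with [¹⁴C]cAMP added for recovery correction and counts corrected for crossover. Mean ± SEM of 2–3 separate assays.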

Row | SMILES | Ki [1] [nM] | Ki [2] [nM] | Ki (Mu-type opioid receptor) [nM] | EC50 [3] [nM]
1 | CC[C@H](C)[C@H](NC(=O)[C@H](CCCN=C(N)N)NC(=O)[C@H](CCCN=C(N)N)NC(=O)[C@H](CN)NC(=O)[C@H](Cc1ccccc1)NC(=O)[C@H](Cc1c[nH]c2ccccc12)NC(=O)[C@@H](CC(=O)O)NC(=O)[C@@H](N)Cc1ccc(O)cc1)C(=O)N[C@@H](CCCN=C(N)N)C(=O)N1CCC[C@H]1C(=O)N[C@@H](CCCCN)C(N)=O | 927 | 1.34 | 3.41 | –
2 | CC[C@H](C)[C@H](NC(=O)[C@H](CCCN=C(N)N)NC(=O)[C@H](CCCN=C(N)N)NC(=O)[C@H](CN)NC(=O)[C@H](Cc1ccccc1)NC(=O)CNC(=O)[C@@H](CC(=O)O)NC(=O)[C@@H](N)Cc1ccc(O)cc1)C(=O)N[C@@H](CCCN=C(N)N)C(=O)N1CCC[C@H]1C(=O)N[C@@H](CCCCN)C(=O)N[C@@H](CC(C)C)C(=O)N[C@@H](CCCCN)C(N)=O | 3.9 | 0.2 | 0.26 | –
3 | CC[C@H](C)[C@H](NC(=O)[C@H](CCCNC(=N)N)NC(=O)[C@H](CCCNC(=N)N)NC(=O)[C@H](CC(C)C)NC(=O)[C@H](Cc1ccccc1)NC(=O)[C@@H](C)NC(=O)CNC(=O)[C@@H](N)Cc1ccc(O)cc1)C(=O)N[C@@H](CCCNC(=N)N)C(=O)N1CCC[C@H]1C(=O)N[C@@H](CCCCN)C(N)=O | – | 0.34 | 19.8 | –
4 | CC[C@H](C)[C@H](NC(=O)[C@H](CCCN=C(N)N)NC(=O)[C@H](CCCN=C(N)N)NC(=O)[C@H](CN)NC(=O)[C@H](Cc1ccccc1)NC(=O)[C@@H](C)NC(=O)[C@@H](CC(=O)O)NC(=O)[C@@H](N)Cc1ccc(O)cc1)C(=O)N[C@@H](CCCN=C(N)N)C(=O)N1CCC[C@H]1C(=O)N[C@@H](CCCCN)C(N)=O | 959 | 6.12 | 4.21 | –
5 | CC[C@H](C)[C@H](NC(=O)[C@H](CCCNC(=N)N)NC(=O)[C@H](CCCNC(=N)N)NC(=O)[C@H](CC(C)C)NC(=O)[C@H](Cc1ccccc1)NC(=O)[C@@H](Cc1c[nH]c2ccccc12)NC(=O)CNC(=O)[C@@H](N)Cc1ccc(O)cc1)C(=O)N[C@@H](CCCNC(=N)N)C(=O)N1CCC[C@H]1C(=O)N[C@@H](CCCCN)C(N)=O | 1080 | 5.41 | 45.9 | –
6 | CC[C@H](C)[C@H](NC(=O)[C@H](CCCN=C(N)N)NC(=O)[C@H](CCCN=C(N)N)NC(=O)[C@H](CN)NC(=O)[C@H](Cc1ccccc1)NC(=O)[C@H](C)NC(=O)[C@@H](CC(=O)O)NC(=O)[C@@H](N)Cc1ccc(O)cc1)C(=O)N[C@@H](CCCN=C(N)N)C(=O)N1CCC[C@H]1C(=O)N[C@@H](CCCCN)C(N)=O | 55.1 | 0.86 | 2.02 | –
7 | CC[C@H](C)[C@H](NC(=O)[C@H](CCCN=C(N)N)NC(=O)[C@H](CCCN=C(N)N)NC(=O)[C@H](CC(C)C)NC(=O)[C@H](Cc1ccccc1)NC(=O)CNC(=O)CNC(=O)[C@@H](N)Cc1ccc(O)cc1)C(=O)N[C@@H](CCCN=C(N)N)C(=O)N1CCC[C@H]1C(=O)N[C@@H](CCCCN)C(N)=O | – | 0.14 | – | –
8 | CC[C@H](C)[C@H](NC(=O)[C@H](CCCNC(=N)N)NC(=O)[C@H](CCCNC(=N)N)NC(=O)[C@@H]1CNC(=O)C[C@@H](NC(=O)[C@@H](N)Cc2ccc(O)cc2)C(=O)N[C@H](C)C(=O)N[C@@H](Cc2ccccc2)C(=O)N1)C(=O)N[C@@H](CCCNC(=N)N)C(=O)N1CCC[C@H]1C(=O)N[C@@H](CCCCN)C(N)=O | 139 | 0.21 | 3.89 | 0.54
9 | CC[C@H](C)[C@H](NC(=O)[C@H](CCCNC(=N)N)NC(=O)[C@H](CCCNC(=N)N)NC(=O)[C@@H]1CNC(=O)C[C@@H](NC(=O)[C@@H](N)Cc2ccc(O)cc2)C(=O)N[C@@H](Cc2c[nH]c3ccccc23)C(=O)N[C@@H](Cc2ccccc2)C(=O)N1)C(=O)N[C@@H](CCCNC(=N)N)C(=O)N1CCC[C@H]1C(=O)N[C@@H](CCCCN)C(N)=O | 7070 | 1.33 | 2.09 | 4.19
10 | CC[C@H](C)[C@H](NC(=O)[C@H](CCCN=C(N)N)NC(=O)[C@H](CCCN=C(N)N)NC(=O)[C@H](CC(C)C)NC(=O)[C@H](Cc1ccccc1)NC(=O)[C@H](Cc1c[nH]c2ccccc12)NC(=O)CNC(=O)[C@@H](N)Cc1ccc(O)cc1)C(=O)N[C@@H](CCCN=C(N)N)C(=O)N1CCC[C@H]1C(=O)N[C@@H](CCCCN)C(N)=O | 168 | 1.56 | 42.7 | –
11 | CC[C@H](C)[C@H](NC(=O)[C@H](CCCN=C(N)N)NC(=O)[C@H](CCCN=C(N)N)NC(=O)[C@@H]1CNC(=O)C[C@@H](NC(=O)[C@@H](N)Cc2ccc(O)cc2)C(=O)NCC(=O)N[C@@H](Cc2ccccc2)C(=O)N1)C(=O)N[C@@H](CCCN=C(N)N)C(=O)N1CCC[C@H]1C(=O)N[C@@H](CCCCN)C(N)=O | 5.1 | 0.46 | 0.52 | 0.39
12 | CC[C@H](C)[C@H](NC(=O)[C@H](CCCN=C(N)N)NC(=O)[C@H](CCCN=C(N)N)NC(=O)[C@@H]1CNC(=O)C[C@@H](NC(=O)[C@@H](N)Cc2ccc(O)cc2)C(=O)NCC(=O)N[C@@H](Cc2ccccc2)C(=O)N1)C(=O)N[C@@H](CCCN=C(N)N)C(=O)N1CCC[C@H]1C(=O)N[C@@H](CCCCN)C(=O)N[C@@H](CC(C)C)C(=O)N[C@@H](CCCCN)C(N)=O (HELM PEPTIDE1{Y.[dD].G.F.[O=C([C@H](CN[*:3])N[*:1])[*:2]].R.R.I.R.P.K.L.K.[am]}$PEPTIDE1,PEPTIDE1,2:R3-5:R3$$$V2.0) | 3.31 | 0.16 | 1.17 | –
13 | CC[C@H](C)[C@H](NC(=O)[C@H](CCCN=C(N)N)NC(=O)[C@H](CCCN=C(N)N)NC(=O)[C@@H]1CNC(=O)C[C@@H](NC(=O)[C@@H](N)Cc2ccc(O)cc2)C(=O)N[C@H](Cc2c[nH]c3ccccc23)C(=O)N[C@@H](Cc2ccccc2)C(=O)N1)C(=O)N[C@@H](CCCN=C(N)N)C(=O)N1CCC[C@H]1C(=O)N[C@@H](CCCCN)C(N)=O | 949 | 2.25 | 7.27 | 12
14 | CC[C@H](C)[C@H](NC(=O)[C@H](CCCNC(=N)N)NC(=O)[C@H](CCCNC(=N)N)NC(=O)[C@@H]1CNC(=O)C[C@@H](NC(=O)[C@@H](N)Cc2ccc(O)cc2)C(=O)N2CCC[C@H]2C(=O)N[C@@H](Cc2ccccc2)C(=O)N1)C(=O)N[C@@H](CCCNC(=N)N)C(=O)N1CCC[C@H]1C(=O)N[C@@H](CCCCN)C(N)=O | > 10000 | 9.03 | 125 | 153
15 | CC[C@H](C)[C@H](NC(=O)[C@H](CCCN=C(N)N)NC(=O)[C@H](CCCN=C(N)N)NC(=O)[C@H](CN)NC(=O)[C@H](Cc1ccccc1)NC(=O)[C@@H](Cc1c[nH]c2ccccc12)NC(=O)[C@@H](CC(=O)O)NC(=O)[C@@H](N)Cc1ccc(O)cc1)C(=O)N[C@@H](CCCN=C(N)N)C(=O)N1CCC[C@H]1C(=O)N[C@@H](CCCCN)C(N)=O | 813 | 1.26 | 4.57 | –
16 | CC[C@H](C)[C@H](NC(=O)[C@H](CCCN=C(N)N)NC(=O)[C@H](CCCN=C(N)N)NC(=O)[C@H](CC(C)C)NC(=O)[C@H](Cc1ccccc1)NC(=O)CNC(=O)CNC(=O)[C@@H](N)Cc1ccc(O)cc1)C(=O)N[C@@H](CCCN=C(N)N)C(=O)N1CCC[C@H]1C(=O)N[C@@H](CCCCN)C(=O)N[C@@H](CC(C)C)C(=O)N[C@@H](CCCCN)C(N)=O | 6.07 | 0.39 | 1.88 | –
17 | CC[C@H](C)[C@H](NC(=O)[C@H](CCCN=C(N)N)NC(=O)[C@H](CCCN=C(N)N)NC(=O)[C@H](CN)NC(=O)[C@H](Cc1ccccc1)NC(=O)CNC(=O)[C@@H](CC(=O)O)NC(=O)[C@@H](N)Cc1ccc(O)cc1)C(=O)N[C@@H](CCCN=C(N)N)C(=O)N1CCC[C@H]1C(=O)N[C@@H](CCCCN)C(N)=O | 11.6 | 1.59 | 0.22 | –
18 | CC[C@H](C)[C@H](NC(=O)[C@H](CCCN=C(N)N)NC(=O)[C@H](CCCN=C(N)N)NC(=O)[C@@H]1CNC(=O)C[C@@H](NC(=O)[C@@H](N)Cc2ccc(O)cc2)C(=O)N[C@@H](C)C(=O)N[C@@H](Cc2ccccc2)C(=O)N1)C(=O)N[C@@H](CCCN=C(N)N)C(=O)N1CCC[C@H]1C(=O)N[C@@H](CCCCN)C(N)=O | 30.8 | 1.1 | 2.52 | 0.65
19 | CC[C@H](C)[C@H](NC(=O)[C@H](CCCNC(=N)N)NC(=O)[C@H](CCCNC(=N)N)NC(=O)[C@H](CC(C)C)NC(=O)[C@H](Cc1ccccc1)NC(=O)[C@H](C)NC(=O)CNC(=O)[C@@H](N)Cc1ccc(O)cc1)C(=O)N[C@@H](CCCNC(=N)N)C(=O)N1CCC[C@H]1C(=O)N[C@@H](CCCCN)C(N)=O | – | 0.26 | 16.4 | –
